Source: ChEMBL document CHEMBL1125457, “Inhibitors of acyl-CoA:cholesterol acyltransferase. 1. Identification and structure-activity relationships of a novel series of fatty acid anilide hypocholesterolemic agents” (J Med Chem, 1992)

Tests used:
Rattus norvegicus [1] = organism: Rattus norvegicus; experiment: Percent change in high density lipoprotein (HDL-cholesterol in cholesterol-fed rats.; assay type: functional
How it was run: (§1)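 Rats fed ad libitum for 1 week on a diet with peanut oil (5.5%), cholesterol (1.5%) and cholic acid (0.3%), with compound mixed in at 0.05% of the diet. Sacrificed in the fed state. Plasma total and/or HDL cholesterol measured as percent change versus cholesterol-fed controls. Significance by ANOVA followed by Fisher's multiple range test, p < 0.05.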

Rattus norvegicus [2] = organism: Rattus norvegicus; experiment: Percent change in total cholesterol (TC) in cholic acid (0.3%) -cholesterol (1.5%) -peanut oil(5.5%) -fed rats.; assay type: functional; how it was run: as §1
O-acyltransferase [3] = molecular target: T1, O-acyltransferase (Oryctolagus cuniculus, UniProt G1SFD9); experiment: In vitro inhibition of acyl coenzyme A:cholesterol acyltransferase, in intestinal microsomes isolated from cholesterol-fed rabbits; set-up: species or system Intestine
How it was run: (§2)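 Rabbit intestinal mucosa scraped, washed, homogenized in phosphate/KCl/EDTA/sucrose buffer; microsomes pelleted at 100000g and stored at -70 °C. Microsomes (0.3 mg protein) with BSA (0.5 mg) and inhibitor in DMSO/Tween-20 preincubated 5 min at 37 °C. [1-14C]oleoyl-CoA (10 nmol, 0.05 μCi) then added for 5 min. Cholesteryl oleate extracted, separated by TLC and counted by scintillation. Four dilutions per compound, in triplicate.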

O-acyltransferase [4] = molecular target: T1, O-acyltransferase; experiment: Tested in vitro to inhibit Acyl coenzyme A:cholesterol acyltransferase in intestinal microsomes isolated from cholesterol-fed rabbits.; set-up: species or system Intestine; how it was run: as §2

T1 sequence (G1SFD9 1-524): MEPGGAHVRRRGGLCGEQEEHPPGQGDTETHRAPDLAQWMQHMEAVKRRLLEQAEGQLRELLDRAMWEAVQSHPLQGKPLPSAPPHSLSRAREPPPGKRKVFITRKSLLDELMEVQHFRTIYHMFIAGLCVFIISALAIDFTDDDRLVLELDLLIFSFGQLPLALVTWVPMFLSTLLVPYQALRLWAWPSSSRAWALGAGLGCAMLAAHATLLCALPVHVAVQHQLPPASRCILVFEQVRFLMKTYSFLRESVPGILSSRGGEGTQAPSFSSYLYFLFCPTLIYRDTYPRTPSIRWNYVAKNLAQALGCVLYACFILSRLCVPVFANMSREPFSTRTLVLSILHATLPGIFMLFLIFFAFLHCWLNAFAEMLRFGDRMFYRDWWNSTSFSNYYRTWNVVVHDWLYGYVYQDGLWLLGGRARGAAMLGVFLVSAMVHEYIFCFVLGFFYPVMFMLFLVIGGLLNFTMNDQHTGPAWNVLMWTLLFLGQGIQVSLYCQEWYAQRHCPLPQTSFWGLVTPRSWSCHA

SMILES | Change (Rattus norvegicus [1]) | Change (Rattus norvegicus [2]) | IC50 (O-acyltransferase [3]) | IC50 (O-acyltransferase [4])
CCCCCCCC(C)(C)C(=O)Nc1c(OC)cc(OC)cc1OC | 2% | -13% | 180 nM | –
CCCCCCCCCCC(C)(C)C(=O)Nc1c(OC)cc(OC)cc1OCCCCCCC | – | – | 140 nM | –
CCCCCCCC/C=C/CCCCCCCC(=O)Nc1c(C)cccc1OC | – | -30% | 20 nM | –
CCCCCCCCCCC(C)(C)C(=O)Nc1c(C(C)C)cccc1C(C)C | – | – | 210 nM | –
CCCCCCCCCCCCC(C)C(=O)Nc1c(OC)cc(OC)cc1OC (configuration not stated) | – | -39% | – | –
CCCCCCCC/C=C/CCCCCCCC(=O)Nc1cc(Cl)c(OC)cc1OC | – | -7% | 520 nM | –
CCCCCCCCCCC(C)(C)C(=O)Nc1c(C)cccc1OCC | – | – | 180 nM | –
CCCCCCCCCCC(C)(C)C(=O)Nc1c(C)cc(C)cc1C | – | – | 194 nM | –
CCCCCCCC/C=C/CCCCCCCC(=O)Nc1cccc(C(=O)OC)c1C | – | – | > 5000 nM | –
CCCCCCCCCCCCC(CC)C(=O)Nc1c(OC)cc(OC)cc1OC (configuration not stated) | – | -11% | 52 nM | –
CCCCCCCCCCCCC(C)(C)C(=O)Nc1c(OC)cc(OC)cc1OC | 19% | -45% | 63 nM | –
CCCCCCCCCCC1(C(=O)Nc2c(OC)cc(OC)cc2OC)CCCCC1 | – | -43% | 70 nM | –
CCCCCCCC/C=C/CCCCCCCC(=O)Nc1cccc(C)c1[N+](=O)[O-] | – | – | 12000 nM | –
CCCCCCCCCCC(C)(C)C(=O)Nc1c(C)cc(Br)cc1C | – | – | 410 nM | –
CCCCCCCCCCC(C)(C)C(=O)Nc1c(F)cc(F)cc1F | – | – | 260 nM | –
CCCCCCCCCCCCCCC1(C(=O)Nc2c(OC)cc(OC)cc2OC)CC1 | 16% | -43% | 49 nM | –
CCCCCCCC/C=C/CCCCCCCC(=O)Nc1ccccc1-c1ccccc1 | – | – | 910 nM | –
CCCCCCCCCCC(C)(C)C(=O)Nc1c(CC)cccc1CC | – | – | 390 nM | –
CCCCCCCCCCC(C)(C)C(=O)Nc1c(OC)cc(OC)cc1OCC(=O)O | – | – | > 1000 nM | –
CCCCCCCCCC(C)(C)C(=O)Nc1c(OC)cc(OC)cc1OC | 86% | -53% | – | 59 nM
CCCCCCCC/C=C/CCCCCCCC(=O)Nc1c(OC)cc(OC)cc1OC | – | -38% | – | 51 nM
CCCCCCCC/C=C/CCCCCCCC(=O)Nc1c(C)cccc1C(C)C | – | -45% | 23 nM | –
CCCCCCCCCCCCCCC(C)(C)C(=O)Nc1c(OC)cc(OC)cc1OC | 26% | -55% | 44 nM | –
CCCCCCCCC(C)(C)C(=O)Nc1c(OC)cc(OC)cc1OC | 53% | -43% | 59 nM | –
CCCCCCCC/C=C/CCCCCCCC(=O)Nc1c(C(C)C)cccc1C(C)C | – | -21% | 7 nM | –

SMILES | Change (Rattus norvegicus [1]) | Change (Rattus norvegicus [2]) | IC50 (O-acyltransferase [3]) | IC50 (O-acyltransferase [4])
CCCCCCCCCCC(C)C(=O)Nc1c(OC)cc(OC)cc1OC (configuration not stated) | – | – | – | 90 nM
CCCCCCCC/C=C/CCCCCCCC(=O)Nc1ccccc1C(=O)c1ccccc1 | – | – | > 10000 nM | –
CCCCCCCC/C=C/CCCCCCCC(=O)Nc1ccccc1Cl | – | – | 75000 nM | –
CCCCCCCC/C=C/CCCCCCCC(=O)Nc1ccc(CC(=O)OCC)c(C)c1 | – | -10% | 3000 nM | –
CCCCCCCC/C=C/CCCCCCCC(=O)Nc1cc(C(=O)OC)ccc1OC | – | – | 430 nM | –
CCCCCCCCCCCCCCCC(=O)Nc1c(OC)cc(OC)cc1OC | – | -38% | 54 nM | –
CCCCCCCC/C=C/CCCCCCCC(=O)Nc1cc(OC)c(OC)cc1OC | – | – | 1100 nM | –
CCCCCCCCCCC(C)(C)C(=O)Nc1cc(C(=O)OC)ccc1OC | – | – | 130 nM | –
CCCCCCCC/C=C/CCCCCCC(C)C(=O)Nc1c(OC)cc(OC)cc1OC (configuration not stated) | – | -40% | 36 nM | –
CCCCCCCC/C=C/CCCCCCCC(=O)Nc1cccc2c1CCCC2 | – | – | 350 nM | –
CCCCCCCCCCCCCCC(C)C(=O)Nc1c(OC)cc(OC)cc1OC (configuration not stated) | – | – | 31 nM | –
CCCCCCCCCCCCCCCCC(C)(C)C(=O)Nc1c(OC)cc(OC)cc1OC | 13% | -34% | 87 nM | –
CCCCCCCCCCCCCCCCCC(=O)Nc1c(OC)cc(OC)cc1OC | 31% | -11% | 52 nM | –
CCCCCCCCCCC(C)(C)C(=O)Nc1ccc(C)cc1C | – | – | 680 nM | –
CCCCCCCCCCCCCC(=O)Nc1c(OC)cc(OC)cc1OC | – | -44% | 190 nM | –
CCCCCCCCCCC(C)(C)C(=O)Nc1c(C)cccc1C | – | – | 1300 nM | –
CCCCCCCCCCC1(C(=O)Nc2c(OC)cc(OC)cc2OC)CCCCCC1 | 9% | -42% | 93 nM | –
CCCCCCCCCCCCC1(C(=O)Nc2c(OC)cc(OC)cc2OC)CC1 | 27% | -40% | 58 nM | –
CCCCCCCCCCC(C)(C)C(=O)Nc1ccc(C)c(C)c1 | – | – | 1660 nM | –
CCCCCCCC/C=C/CCCCCCCC(=O)Nc1c(CC)cccc1CC | – | -51% | 17 nM | –
CCCCCCCCCCC(CC)C(=O)Nc1c(OC)cc(OC)cc1OC (configuration not stated) | – | – | – | 73 nM
CCCCCCCC/C=C/CCCCCCCC(=O)Nc1ccccc1C(C)C | – | – | 600 nM | –
CCCCCCCC/C=C/CCCCCCCC(=O)Nc1ccc(F)cc1F | – | -19% | 32000 nM | –
CCCCCCCC/C=C/CCCCCCCC(=O)Nc1c(O)cc(OC)cc1OC | – | – | 150 nM | –
CCCCCCCCCCC(C)(C)C(=O)Nc1c(O)cc(OC)cc1OC | – | – | 590 nM | –

SMILES | Change (Rattus norvegicus [1]) | Change (Rattus norvegicus [2]) | IC50 (O-acyltransferase [3]) | IC50 (O-acyltransferase [4])
CCCCCCCCCCC(CC)(CC)C(=O)Nc1c(OC)cc(OC)cc1OC | – | – | 97 nM | –
CCCCCCCC/C=C/CCCCCCCC(=O)Nc1cc(C(=O)OC)c(C)cc1C | – | -41% | 60 nM | –
CCCCCCCCCCC1(C(=O)Nc2c(OC)cc(OC)cc2OC)CCC1 | 73% | -57% | 39 nM | –
CCCCCCCCCCC(C)(C)C(=O)Nc1c(OC)cc(OC)cc1OCC(=O)OC | – | – | 2300 nM | –
CCCCCCCCCCC(C)(C)C(=O)Nc1c(C)cccc1C(C)C | – | – | 240 nM | –
CCCCCCCC/C=C/CCCCCCCC(=O)Nc1c(C)cccc1OCC | – | -45% | 15 nM | –
CCCCCCCC/C=C/CCCCCCCC(=O)Nc1ccccc1CC | – | – | 1200 nM | –
CCCCCCCC/C=C/CCCCCCC(C)(C)C(=O)Nc1c(OC)cc(OC)cc1OC | – | -60% | 44 nM | –
CCCCCCCC/C=C/CCCCCCCC(=O)Nc1ccc(OC)c(OC)c1 | – | – | – | 4500 nM
CCCCCCCCCCC(C)(C)C(=O)Nc1c(C)cccc1Cl | – | – | 750 nM | –
CCCCCCCCCCC(C)(C)C(=O)Nc1c(C)cccc1OC | – | – | 210 nM | –
CCCCCCCC/C=C/CCCCCCCC(=O)Nc1c(Cl)cc(Cl)cc1Cl | – | -44% | 30 nM | –
CCCCCCCC/C=C/CCCCCCCC(=O)Nc1ccc(C)cc1C(=O)OC | – | – | 9200 nM | –
C=C(CCCCCCCCCC)C(=O)Nc1c(OC)cc(OC)cc1OC | – | – | 200 nM | –
CCCCCCCC/C=C/CCCCCCCC(=O)Nc1c(F)cc(F)cc1F | – | 2% | – | 6300 nM
CCCCCCCC/C=C/CCCCCCCC(=O)Nc1ccccc1OC | – | – | 8000 nM | –
CCCCCCCC/C=C/CCCCCCCC(=O)Nc1c(C)cc(C)cc1C | – | -27% | 700 nM | –
CCCCCCCCCCC1(C(=O)Nc2c(OC)cc(OC)cc2OC)CCCC1 | 45% | -67% | 32 nM | –
CCCCCCCC/C=C/CCCCCCCC(=O)Nc1cc(C(=O)OC)c(OC)cc1OC | – | – | 1100 nM | –
CCCCCCCC/C=C/CCCCCCCC(=O)Nc1ccc(OC)cc1OC | – | – | 3000 nM | –
CCCCCCCCCCCCCCC(=O)Nc1c(OC)cc(OC)cc1OC | – | – | 65 nM | –
CCCCCCCC/C=C\CCCCCCCC(=O)Nc1c(C)cccc1C | – | -38% | – | 43 nM
CCCCCCCCCCC(C)(C)C(=O)Nc1c(OC)cc(OC)cc1OC [CL-976] | 94% | – | – | –
